# According to ChEMBL document CHEMBL4359830, “Discovery and structure-activity relationship of novel diphenylthiazole derivatives as BTK inhibitor with potent activity against B cell lymphoma cell lines” (Eur J Med Chem, 2019):
# Activity calls are given as the source filed them. The calls are words filed in the database; no cut-off is given here.
# Legend:
# Ramos [1] = test: Induction of apoptosis in human Ramos cells assessed as viable cells at 0.1 uM measured after 15 mins by Annexin-V-APC staining-based flow cytometric analysis (reference value: 96.5 %); format: functional; settings: 0.25 h, read-out: Activity
# [2] = target: T1, Tyrosine-protein kinase BTK (Homo sapiens, UniProt Q06187); test: Inhibition of human recombinant full length N-terminal His tagged BTK expressed in baculovirus infected Sf9 cells using poly (Glu,Tyr) 4:1 as substrate measured after 60 mins in presence of ATP by ADP-Glo kinase assay
# [3] = target: Tyrosine-protein kinase BTK (Homo sapiens, UniProt Q06187, C481S); test: Inhibition of human recombinant full length N-terminal His tagged BTK C481S mutant expressed in baculovirus infected Sf9 cells using poly (Glu,Tyr) 4:1 as substrate measured after 60 mins in presence of ATP by ADP-Glo kinase assay
# Ramos [4] = test: Induction of apoptosis in human Ramos cells assessed as early apoptotic cells at 0.1 uM measured after 15 mins by Annexin-V-APC staining-based flow cytometric analysis (reference value: 0.14 %); format: functional
# Ramos [5] = test: Induction of apoptosis in human Ramos cells assessed as early apoptotic cells at 1 uM measured after 15 mins by Annexin-V-APC staining-based flow cytometric analysis (reference value: 0.14 %); format: functional
# Ramos [6] = test: Induction of apoptosis in human Ramos cells assessed as early apoptotic cells at 3 uM measured after 15 mins by Annexin-V-APC staining-based flow cytometric analysis (reference value: 0.14 %); format: functional
# Ramos [7] = test: Induction of apoptosis in human Ramos cells assessed as necrotic cells at 3 uM measured after 15 mins by Annexin-V-APC staining-based flow cytometric analysis (reference value: 1.50 %); format: functional
# Ramos [8] = test: Induction of apoptosis in human Ramos cells assessed as necrotic cells at 5 uM measured after 15 mins by Annexin-V-APC staining-based flow cytometric analysis (reference value: 1.50 %); format: functional
# Raji [9] = test: Induction of apoptosis in human Raji cells assessed as viable cells at 0.1 uM measured after 15 mins by Annexin-V-APC staining-based flow cytometric analysis (reference value: 97.5 %); format: functional; settings: 0.25 h, read-out: Activity
# Raji [10] = test: Induction of apoptosis in human Raji cells assessed as late apoptotic cells at 0.1 uM measured after 15 mins by Annexin-V-APC staining-based flow cytometric analysis (reference value: 0.57 %); format: functional
# Raji [11] = test: Induction of apoptosis in human Raji cells assessed as necrotic cells at 0.1 uM measured after 15 mins by Annexin-V-APC staining-based flow cytometric analysis (reference value: 1.87 %); format: functional
# Raji [12] = test: Induction of apoptosis in human Raji cells assessed as late apoptotic cells at 1 uM measured after 15 mins by Annexin-V-APC staining-based flow cytometric analysis (reference value: 0.57 %); format: functional
# Raji [13] = test: Induction of apoptosis in human Raji cells assessed as viable cells at 3 uM measured after 15 mins by Annexin-V-APC staining-based flow cytometric analysis (reference value: 97.5 %); format: functional; settings: 0.25 h, read-out: Activity
# Raji [14] = test: Induction of apoptosis in human Raji cells assessed as late apoptotic cells at 3 uM measured after 15 mins by Annexin-V-APC staining-based flow cytometric analysis (reference value: 0.57 %); format: functional
# Raji [15] = test: Induction of apoptosis in human Raji cells assessed as necrotic cells at 3 uM measured after 15 mins by Annexin-V-APC staining-based flow cytometric analysis (reference value: 1.87 %); format: functional
# Raji [16] = test: Induction of apoptosis in human Raji cells assessed as viable cells at 5 uM measured after 15 mins by Annexin-V-APC staining-based flow cytometric analysis (reference value: 97.5 %); format: functional; settings: Homo sapiens, Raji, 0.25 h; read-out: Activity
# Ramos [17] = test: Cell cycle arrest in human Ramos cells assessed as accumulation at G0/G1 phase at 0.1 uM measured after 48 hrs by propidium iodide/RNase staining based flow cytometric analysis (reference value: 37.66 %); format: functional
# Ramos [18] = test: Cell cycle arrest in human Ramos cells assessed as accumulation at S phase at 0.1 uM measured after 48 hrs by propidium iodide/RNase staining based flow cytometric analysis (reference value: 56.35 %); format: functional
# Ramos [19] = test: Cell cycle arrest in human Ramos cells assessed as accumulation at G2/M phase at 0.1 uM measured after 48 hrs by propidium iodide/RNase staining based flow cytometric analysis (reference value: 5.98 %); format: functional
# Ramos [20] = test: Cell cycle arrest in human Ramos cells assessed as accumulation at S phase at 1 uM measured after 48 hrs by propidium iodide/RNase staining based flow cytometric analysis (reference value: 56.35 %); format: functional
# Ramos [21] = test: Cell cycle arrest in human Ramos cells assessed as accumulation at G2/M phase at 1 uM measured after 48 hrs by propidium iodide/RNase staining based flow cytometric analysis (reference value: 5.98 %); format: functional
# Ramos [22] = test: Cell cycle arrest in human Ramos cells assessed as accumulation at G0/G1 phase at 5 uM measured after 48 hrs by propidium iodide/RNase staining based flow cytometric analysis (reference value: 37.66 %); format: functional
# Raji [23] = test: Cell cycle arrest in human Raji cells assessed as accumulation at G0/G1 phase at 0.1 uM measured after 48 hrs by propidium iodide/RNase staining based flow cytometric analysis (reference value: 48.68 %); format: functional
# Raji [24] = test: Cell cycle arrest in human Raji cells assessed as accumulation at G2/M phase at 0.1 uM measured after 48 hrs by propidium iodide/RNase staining based flow cytometric analysis (reference value: 18.14 %); format: functional
# Raji [25] = test: Cell cycle arrest in human Raji cells assessed as accumulation at S phase at 1 uM measured after 48 hrs by propidium iodide/RNase staining based flow cytometric analysis (reference value: 33.18 %); format: functional
# Raji [26] = test: Cell cycle arrest in human Raji cells assessed as accumulation at S phase at 5 uM measured after 48 hrs by propidium iodide/RNase staining based flow cytometric analysis (reference value: 33.18 %); format: functional
# [27] = target: T1, Tyrosine-protein kinase BTK; test: Inhibition of BTK in anti-IgM-stimulated human Raji cells assessed as decrease in auto-phosphorylation at Y223 residue at 5 uM after 48 hrs by Western blot analysis; format: cell-based
# Outline: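 Cells were stimulated with anti-IgM and exposed to serial dilutions for 48 h. Lysis was in 2× Laemmli buffer with 2.5% β-mercaptoethanol at 4 °C for 15 min, then boiling for 5 min. Proteins were separated on 10% SDS-PAGE and moved to nitrocellulose. Blots were probed overnight (12–18 h, 4 °C) with phospho-BTK Tyr223, phospho-PLCγ2 Tyr1217 and β-actin antibodies (1:1000), then anti-rabbit HRP, with chemiluminescent detection.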
# T1 sequence (Q06187 whole entry): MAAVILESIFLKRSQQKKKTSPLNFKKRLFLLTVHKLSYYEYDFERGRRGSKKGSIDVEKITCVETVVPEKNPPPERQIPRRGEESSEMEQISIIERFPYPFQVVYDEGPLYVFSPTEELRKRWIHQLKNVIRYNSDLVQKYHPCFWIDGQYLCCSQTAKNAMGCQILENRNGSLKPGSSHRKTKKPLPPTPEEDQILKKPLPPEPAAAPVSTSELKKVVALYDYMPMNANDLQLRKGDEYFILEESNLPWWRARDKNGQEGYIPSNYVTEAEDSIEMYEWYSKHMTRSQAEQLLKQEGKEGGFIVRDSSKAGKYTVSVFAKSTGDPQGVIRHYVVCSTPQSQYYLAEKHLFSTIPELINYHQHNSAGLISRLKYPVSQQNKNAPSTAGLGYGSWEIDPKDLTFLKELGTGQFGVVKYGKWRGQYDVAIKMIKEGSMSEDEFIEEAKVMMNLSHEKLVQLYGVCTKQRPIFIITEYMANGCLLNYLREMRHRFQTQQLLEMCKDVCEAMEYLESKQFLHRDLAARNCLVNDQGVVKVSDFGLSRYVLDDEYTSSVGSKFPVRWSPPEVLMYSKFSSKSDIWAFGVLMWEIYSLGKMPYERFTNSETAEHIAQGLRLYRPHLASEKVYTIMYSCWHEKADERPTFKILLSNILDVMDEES
# Sequence of Tyrosine-protein kinase BTK (Homo sapiens, UniProt Q06187, C481S) (Q06187 2-659 C481S limits assumed): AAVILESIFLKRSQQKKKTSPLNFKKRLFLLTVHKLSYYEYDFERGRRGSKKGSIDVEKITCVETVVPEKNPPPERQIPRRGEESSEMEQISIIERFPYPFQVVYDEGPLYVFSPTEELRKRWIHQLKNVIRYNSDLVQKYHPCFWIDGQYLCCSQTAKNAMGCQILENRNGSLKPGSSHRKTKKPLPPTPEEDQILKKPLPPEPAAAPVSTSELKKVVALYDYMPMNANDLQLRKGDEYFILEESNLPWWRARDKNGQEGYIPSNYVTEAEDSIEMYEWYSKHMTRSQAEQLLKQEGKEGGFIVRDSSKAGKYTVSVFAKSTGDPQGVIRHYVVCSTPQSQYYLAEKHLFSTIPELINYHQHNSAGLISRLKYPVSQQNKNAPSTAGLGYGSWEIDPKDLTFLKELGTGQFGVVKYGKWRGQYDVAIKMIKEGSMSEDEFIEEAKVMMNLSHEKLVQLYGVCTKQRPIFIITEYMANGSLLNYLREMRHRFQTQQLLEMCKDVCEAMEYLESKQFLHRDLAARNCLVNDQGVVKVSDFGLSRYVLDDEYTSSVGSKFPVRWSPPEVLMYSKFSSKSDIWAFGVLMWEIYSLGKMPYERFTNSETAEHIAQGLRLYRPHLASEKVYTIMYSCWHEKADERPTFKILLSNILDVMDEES
smiles,measurement,setting,value
CN1CCN(c2ccc(Nc3nc(-c4cccc(NC(=O)c5ccc(F)c(Cl)c5)c4)sc3C(N)=O)cc2)CC1,viability at 0.1 µM,Ramos [1],96.4%
same,IC50,[2],90 nM
same,IC50,[3],61 nM
same,Activity,Ramos [4],0.072%
same,Activity,Ramos [5],0.051%
same,Activity,Ramos [6],0.052%
same,Activity,Ramos [7],6.17%
same,Activity,Ramos [8],25.7%
same,viability at 0.1 µM,Raji [9],97.8%
same,Activity,Raji [10],0.44%
same,Activity,Raji [11],1.76%
same,Activity,Raji [12],0.53%
same,viability at 3 µM,Raji [13],95.6%
same,Activity,Raji [14],1.52%
same,Activity,Raji [15],2.91%
same,viability at 5 µM,Raji [16],0.15%
same,Activity,Ramos [17],40.13%
same,Activity,Ramos [18],51.54%
same,Activity,Ramos [19],8.33%
same,Activity,Ramos [20],33.13%
same,Activity,Ramos [21],11.39%
same,Activity,Ramos [22],83.68%
same,Activity,Raji [23],47.04%
same,Activity,Raji [24],19.33%
same,Activity,Raji [25],21.47%
same,Activity,Raji [26],1.26%
same,inhibition,[27],Active
